Arr AP2 block: inhibitors of human beta-arrestin and AP2 interaction | inhibition, % at 10 µM | AID 504490 | FITC-arrestin peptide / GST-AP2 beads, flow cytometry; AP2 beta2 appendage carries R879A mutation | hit rate 0.31% among 340,000;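 active means inhibition above a set limit, near 3 SD of compounds lacking own fluorescence, cut at about 54% in these data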;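 further: plate controls were DMSO wells for no effect and 5 µM unlabelled arrestin peptide for full effect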
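Test system: GST-tagged AP2 beta2-adaptin appendage (R879A) on 4 µm glutathione beads; also added: fluorescein-tagged arrestin peptide at 50 nM final; timing: 12 min plus 1 h, RT; signal: flow cytometry, FL1 (488/535 nm); read-out: percent drop in bead-associated FITC signal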
Fh CTSL1 inh: cathepsin L1 inhibition, PFM18AAP counter-screen | inhibition, % at 5.96 µM | AID 1906 | hit rate 0.49% among 300,000 | recombinant F. hepatica cathepsin L1, Z-Leu-Arg-MCA fluorescence;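 active means inhibition above the mean of all tested compounds plus 3 SD, set per screening campaign, cut at about 17% in these data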;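 further: 0% = plate median of test compound wells and 100% = 1 µM Z-Phe-Ala-diazomethylketone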
Hep lipid drop: hepatic lipid droplet formation modulation | AML12 mouse hepatocytes, oleate lipid droplets, BODIPY imaging | inhibition, % at 6.5 µM | hit rate 0.4% among 240,000;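 active means lipid droplet intensity inhibited by at least 50%, with more than 500 cells counted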
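Assay system: AML12 hepatocytes (mouse); Probe or stimulus: oleic acid at 100 µM to induce lipid droplet formation; Dosing: compound at 6.5 µM only; Schedule: compound with oleate, overnight; Detection: fluorescence imaging, 20x objective, two fields per well; Measure: % inhibition of lipid droplet signal.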
p-CIP stab down: lowers stability of the mouse p/CIP coactivator protein | Q05BA5 | AID 1984 | decrease of EGFP signal, % at 10 µM | F442A p/CIP-EGFP cells, EGFP fluorescence, 16 h | hit rate 0.01% among 290,000;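 active means EGFP signal decrease of at least 30% at 10 µM or well 3 SD below plate mean, unless failing retest; inactive means the rest, including hits failing retest or dose response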
Arr AP2 CP1: human beta-arrestin and AP2 interaction inhibition, cherry pick; AID 504908; hit rate 2% among 1,300; shares compounds with Arr AP2 block; GST-AP2 beads, FITC arrestin peptide binding, flow cytometry; GST-fused beta2-adaptin appendage, R879A mutant; inhibition, % at 10 µM;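 active means inhibition above a set limit, roughly 3 SD of non-fluorescent compound noise, cut at about 38% in these data; inactive means inhibition at or below that limit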;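 further: loss of bead fluorescence from 50 nM FITC arrestin peptide bound to appendage; 0% = negative control wells and 100% = excess unlabelled arrestin peptide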
Target sequence (P63010 whole entry, looked up, the tested form may be a part, one chain of several): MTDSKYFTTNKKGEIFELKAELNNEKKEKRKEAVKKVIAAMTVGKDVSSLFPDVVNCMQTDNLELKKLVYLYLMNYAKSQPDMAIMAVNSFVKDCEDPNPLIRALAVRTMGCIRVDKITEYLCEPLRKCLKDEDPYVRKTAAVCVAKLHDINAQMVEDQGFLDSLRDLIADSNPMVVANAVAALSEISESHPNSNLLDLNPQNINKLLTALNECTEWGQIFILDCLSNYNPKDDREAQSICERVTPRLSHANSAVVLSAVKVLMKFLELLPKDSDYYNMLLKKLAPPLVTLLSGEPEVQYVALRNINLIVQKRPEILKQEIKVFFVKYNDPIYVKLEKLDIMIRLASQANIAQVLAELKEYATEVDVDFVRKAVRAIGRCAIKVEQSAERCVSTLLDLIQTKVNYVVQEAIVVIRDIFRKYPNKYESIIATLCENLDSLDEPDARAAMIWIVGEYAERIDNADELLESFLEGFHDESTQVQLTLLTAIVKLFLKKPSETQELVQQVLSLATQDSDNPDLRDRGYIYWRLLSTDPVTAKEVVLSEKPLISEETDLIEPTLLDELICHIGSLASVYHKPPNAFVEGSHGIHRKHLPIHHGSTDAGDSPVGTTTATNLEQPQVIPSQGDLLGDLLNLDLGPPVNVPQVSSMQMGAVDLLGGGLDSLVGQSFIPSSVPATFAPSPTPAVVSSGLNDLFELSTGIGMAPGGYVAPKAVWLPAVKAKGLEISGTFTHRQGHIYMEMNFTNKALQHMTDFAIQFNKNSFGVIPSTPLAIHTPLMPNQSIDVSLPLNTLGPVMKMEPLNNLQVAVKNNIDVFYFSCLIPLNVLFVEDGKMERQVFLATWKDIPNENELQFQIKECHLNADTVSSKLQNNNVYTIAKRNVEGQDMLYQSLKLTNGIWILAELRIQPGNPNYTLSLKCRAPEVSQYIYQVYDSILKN
GST-FITC bead: disrupts GST binding to glutathione beads, arrestin-AP2 artifact; shares compounds with Arr AP2 block; GST-fluorescein binding to GSH beads, fluorescence, counter-screen; inhibition, % at 10 µM; hit rate 2% among 1,300;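 active means inhibition above 50%, about 3 SD of the inhibition seen with non-fluorescent compounds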;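 further: fluorescein maleimide labelled GST captured on 4 micron glutathione beads; higher means more loss of bead fluorescence from quenching or blocked binding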
Numbers without * were called inactive. A selection: hits, their analogues and other compounds. The true share with any hit is near 1%.

What do the screens show for `N#Cc1c(SCC(=O)Nc2ccccc2)nsc1SCC(=O)Nc1ccccc1`?
Arr AP2 block: 108.7*; Fh CTSL1 inh: -2.1; Hep lipid drop: 4.2; p-CIP stab down: -8.3; Arr AP2 CP1: 7.5; GST-FITC bead: -1.1

How did COC(=O)CCC/C=C1/SCC(NC(=O)c2ccccc2)C1NC(C)=O (stereo not drawn) do in these assays?
Arr AP2 block: 18.5; Fh CTSL1 inh: 3.2; Hep lipid drop: -14.7; p-CIP stab down: -3.3

Results for O=C(Nc1cc(Br)ccc1O)C1CC(c2ccccc2Cl)=NO1 (stereo not drawn) ?
Arr AP2 block: 5.1; Hep lipid drop: 9.8; p-CIP stab down: 2.4

How did COc1ccccc1N(C)S(=O)(=O)c1ccc(Cl)c(C(=O)NCC2(N(C)C)CCCCC2)c1 do in these assays?
Arr AP2 block: -1.9; Fh CTSL1 inh: 6.3; Arr AP2 CP1: 6.1; GST-FITC bead: 1.8

What do the screens show for `CCOC(=O)C1=C(COC(=O)CCOc2ccc(OCC)cc2)NC(=O)NC1C` (stereo not drawn)?
Arr AP2 block: -5.9; Arr AP2 CP1: -0.1; GST-FITC bead: 1.0

What do the screens show for `O=C(Nc1ccccc1Cl)C(=O)c1cn(CC(=O)N2CCOCC2)c2ccccc12`?
Arr AP2 block: 0.3; Fh CTSL1 inh: -2.7; Hep lipid drop: -1.0; p-CIP stab down: -5.7

Results for CC(C)CCNC(=O)CCn1nc(-c2ccc(Cl)cc2)ccc1=O ?
Arr AP2 block: -10.4; Fh CTSL1 inh: 7.1; Hep lipid drop: -17.8; p-CIP stab down: -7.4

How did Cc1ccc(CN2C(=O)CCC2C(=O)NCCCN2CCOCC2)cc1 (stereo not drawn) do in these assays?
Arr AP2 block: 91.8*; Fh CTSL1 inh: -4.8; p-CIP stab down: -6.3; Arr AP2 CP1: 5.3; GST-FITC bead: -1.0

How did O=C(Nc1ccccc1[N+](=O)[O-])C1COc2ccccc2O1 (stereo not drawn) do in these assays?
Arr AP2 block: 55.8*; Fh CTSL1 inh: -1.9; Hep lipid drop: 4.5; p-CIP stab down: 1.2; Arr AP2 CP1: 0.1; GST-FITC bead: -5.8

What do the screens show for `COC(=O)c1ccc(NC(=O)CN2C(=O)C3C4C=CC(C4)C3C2=O)cc1` (stereo not drawn)?
Arr AP2 block: 59.1*; Fh CTSL1 inh: 1.0; Hep lipid drop: -4.3; p-CIP stab down: -1.0; Arr AP2 CP1: 8.4; GST-FITC bead: -4.7

Results for NS(=O)(=O)c1ccc(CCNS(=O)(=O)c2cccc3nsnc23)cc1 ?
Arr AP2 block: 61.5*; Fh CTSL1 inh: -0.9; Hep lipid drop: -3.1; p-CIP stab down: 18.3; Arr AP2 CP1: -7.5; GST-FITC bead: -4.7

What do the screens show for `COc1cccc(CN(C)C(=O)C2CCC(=O)N(Cc3cccc(F)c3)C2)c1` (stereo not drawn)?
Arr AP2 block: 41.7; Fh CTSL1 inh: -2.6; Hep lipid drop: -25.5; p-CIP stab down: 2.2; Arr AP2 CP1: -1.9; GST-FITC bead: -1.2

Results for COc1ccc(Oc2nc3ccccc3n3cccc23)cc1 ?
Arr AP2 block: -10.5; Fh CTSL1 inh: 12.2; Hep lipid drop: 5.6; p-CIP stab down: -2.1

How did COc1cccc(C2C(C#N)=C(N)OC(C(C)(C)C)=C2C#N)c1 (stereo not drawn) do in these assays?
Arr AP2 block: 92.8*; Fh CTSL1 inh: 0.5; p-CIP stab down: -2.1; Arr AP2 CP1: -8.2; GST-FITC bead: -5.6

How did COc1cc(NC(=O)c2ccccc2)c(OC)cc1Cl do in these assays?
Arr AP2 block: 5.9; Fh CTSL1 inh: 0.1; Hep lipid drop: -3.6; p-CIP stab down: -2.7

What do the screens show for `Cc1ccccc1CN1CCC(N2CCC(C(=O)NCC3CCCO3)CC2)CC1` (stereo not drawn)?
Arr AP2 block: 64.5*; Fh CTSL1 inh: -0.9; Hep lipid drop: -2.0; p-CIP stab down: -3.1; Arr AP2 CP1: -2.5; GST-FITC bead: -5.3

How did CCOC(=O)c1ccc(NC(=O)CSc2nnc(C3CCCCC3)n2C)cc1 do in these assays?
Arr AP2 block: -9.6; Fh CTSL1 inh: -1.6; Hep lipid drop: -27.5; p-CIP stab down: -1.7

What do the screens show for `Cc1cc(C(=O)NCCN2C(=O)S/C(=C\c3cccs3)C2=O)ccc1[N+](=O)[O-]`?
Arr AP2 block: 8.4; Fh CTSL1 inh: 2.2; Hep lipid drop: 8.4; p-CIP stab down: -17.3

What do the screens show for `O=C(NC1CCCCC1)N(Cc1cc2cc3c(cc2[nH]c1=O)OCCO3)CC1CCCO1` (stereo not drawn)?
Arr AP2 block: -1.6; Fh CTSL1 inh: 2.1; p-CIP stab down: -9.6; Arr AP2 CP1: -8.9; GST-FITC bead: -1.1

Assay outcomes deposited in PubChem by several laboratories.
